The record followed here is ChEMBL document CHEMBL4052804, “Design and synthesis of piperazine acetate podophyllotoxin ester derivatives targeting tubulin depolymerization as new anticancer agents” (Bioorg Med Chem Lett, 2017).

The species entered for one test is Homo sapiens. In words: Induction of tubulin depolymerization in human MCF7 cells at 1 uM after 12 hrs by DAPI staining based confocal microscopic analysis. The format is cell-based.
The next test deals with A549. In words: Cytotoxicity against human A549 cells after 24 hrs by MTT assay. In kind it is functional, cell-based. The settings on record: A549, 24 h. The procedure, abridged: (§1)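 In vitro antiproliferative screen by MTT assay against human MCF-7 breast, HeLa cervical, A549 lung adenocarcinoma and HepG-2 hepatoma cells. Output is the IC50.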
In general terms: Tetrazolium assays rely on reduction of a dye to a coloured formazan, in cell work by metabolically active cells.

Another test deals with MCF7. Nature of the test: Cytotoxicity against human MCF7 cells after 24 hrs by MTT assay. In kind it is functional, cell-based. The conditions noted are these: MCF7, 24 h. Summed up: as §1
For the next test, the system named is L02. Nature of the test: Cytotoxicity against human L02 cells after 24 hrs by MTT assay. The format is cell-based. The settings on record: L02, 24 h. The procedure, abridged:
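Normal human liver L02 cells were tested at multiple concentrations in an MTT assay. Output is the median cytotoxic concentration (CC50).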

The subject of the next test is HeLa. In words: Cytotoxicity against human HeLa cells after 24 hrs by MTT assay. The format is functional, cell-based. Summed up: as §1
The test system of the next test is HepG2. In words: Cytotoxicity against human HepG2 cells after 24 hrs by MTT assay. The format is functional, cell-based. The settings on record: HepG2, 24 h. Summed up:
as §1

Each structure is given as a SMILES string. Activity calls are given as the source filed them. No cut-off for these calls is given here.

As a reminder, the IC50 is the midpoint of a concentration-inhibition curve. A higher IC50 goes with weaker potency in that assay.

Consider `COc1cc2c(c(OC)c1OC)-c1ccc(OC)c(=O)cc1[C@@H](NC(C)=O)CC2`, for which the result in the test filed under Homo sapiens was Active.

Take `COc1cc([C@@H]2c3cc4c(cc3[C@H](OC(=O)CN3CCN(C(c5ccc(F)cc5)c5ccc(F)cc5)CC3)[C@H]3COC(=O)[C@H]23)OCO4)cc(OC)c1OC`: the half-maximal inhibitory concentration (IC50) with A549 is 13.2 µM; in the test on MCF7, 6.23 µM; with L02, over 100 µM; with HeLa, 9.54 µM; in the test on HepG2, 7.04 µM.

`COc1cc([C@@H]2c3cc4c(cc3[C@H](OC(=O)CN3CCN(C(c5ccccc5)c5ccc(Cl)cc5)CC3)[C@H]3COC(=O)[C@H]23)OCO4)cc(OC)c1OC` (some centres not stated): the IC50 was 14.2 µM with A549; 7.75 µM with MCF7; over 100 µM with L02; 12.2 µM in the test on HeLa; 10.9 µM with HepG2.

With `CC(=O)O[C@H]1C(=O)[C@@]2(C)[C@H]([C@H](OC(=O)c3ccccc3)[C@]3(O)C[C@H](OC(=O)[C@H](O)[C@@H](NC(=O)c4ccccc4)c4ccccc4)C(C)=C1C3(C)C)[C@]1(OC(C)=O)CO[C@@H]1C[C@@H]2O`, the result in the test filed under Homo sapiens was inactive.

Turning to `COc1cc([C@@H]2c3cc4c(cc3[C@H](OC(=O)CN3CCN(c5ccc([N+](=O)[O-])cc5)CC3)[C@H]3COC(=O)[C@H]23)OCO4)cc(OC)c1OC`, the IC50 in the test on A549 is 8.15 µM; in the test with MCF7 it was 9.6 µM; in the test on L02 it was over 100 µM; with HeLa it was 11 µM; in the test on HepG2 it was 6.87 µM.

`COc1cc([C@@H]2c3cc4c(cc3[C@H](OC(=O)CN3CCN(c5ccc(F)cc5)CC3)[C@H]3COC(=O)[C@H]23)OCO4)cc(OC)c1OC`: the half-maximal inhibitory concentration (IC50) was 11.9 µM with A549; 8.49 µM in the test with MCF7; over 100 µM in the test with L02; 17.3 µM with HeLa; 12.6 µM with HepG2.

On to `COc1cc([C@@H]2c3cc4c(cc3[C@H](OC(=O)CN3CCN(c5cccc(C(F)(F)F)c5)CC3)[C@H]3COC(=O)[C@H]23)OCO4)cc(OC)c1OC`, for which the IC50 in the test with A549 was 10.8 µM; in the test on MCF7 it was 7.19 µM; in the test on L02 it was over 100 µM; in the test on HeLa, 6.82 µM; with HepG2 it was 9.61 µM.

`COc1cc([C@@H]2c3cc4c(cc3[C@H](OC(=O)CN3CCN(c5ccccc5)CC3)[C@H]3COC(=O)[C@H]23)OCO4)cc(OC)c1OC`: the half-inhibitory concentration (IC50) in the test on A549 was 15.2 µM; in the test on MCF7 it was 22 µM; in the test on L02, 75.8 µM; with HeLa, 33 µM; with HepG2, 16.6 µM.

On to `COc1ccccc1N1CCN(CC(=O)O[C@H]2c3cc4c(cc3[C@@H](c3cc(OC)c(OC)c(OC)c3)[C@H]3C(=O)OC[C@@H]32)OCO4)CC1`, for which the 50% inhibitory concentration (IC50) is 28.6 µM with A549; 48.2 µM in the test with MCF7; 90.7 µM in the test with L02; over 50 µM with HeLa; 34.2 µM in the test with HepG2.

On to `COc1cc([C@@H]2c3cc4c(cc3[C@H](OC(=O)CN3CCN(c5ccccc5Cl)CC3)[C@H]3COC(=O)[C@H]23)OCO4)cc(OC)c1OC`, for which the IC50 was 8.47 µM in the test with A549; 9.98 µM in the test with MCF7; over 100 µM in the test with L02; 11.3 µM in the test on HeLa; 17.7 µM in the test on HepG2.

With `COc1cc([C@@H]2c3cc4c(cc3[C@H](OC(=O)CN3CCN(C(c5ccccc5)c5ccccc5)CC3)[C@H]3COC(=O)[C@H]23)OCO4)cc(OC)c1OC`, the half-inhibitory concentration (IC50) in the test on A549 turned out to be 12.3 µM; in the test on MCF7 it was 16.5 µM; in the test with L02, 65.8 µM; in the test with HeLa, 23.2 µM; in the test with HepG2, 16.4 µM.

`COc1cc([C@@H]2c3cc4c(cc3[C@H](OC(=O)CN3CCN(c5cccc(Cl)c5)CC3)[C@H]3COC(=O)[C@H]23)OCO4)cc(OC)c1OC`: the IC50 in the test on A549 was 9.26 µM; in the test with MCF7, 9.87 µM; in the test with L02 it was 99.3 µM; with HeLa, 8.3 µM; with HepG2, 13.5 µM.

Regarding `COc1cc([C@@H]2c3cc4c(cc3[C@H](OC(=O)CN3CCN(c5cccc(Cl)c5Cl)CC3)[C@H]3COC(=O)[C@H]23)OCO4)cc(OC)c1OC`, the IC50 in the test with A549 is 7.51 µM; with MCF7, 3.02 µM; in the test on L02, 97.8 µM; in the test on HeLa it was 7.83 µM; with HepG2 it was 6.15 µM.

In the case of `COc1cccc(N2CCN(CC(=O)O[C@H]3c4cc5c(cc4[C@@H](c4cc(OC)c(OC)c(OC)c4)[C@H]4C(=O)OC[C@@H]43)OCO5)CC2)c1`, the IC50 is 23.2 µM with A549; 12.2 µM in the test on MCF7; over 100 µM in the test on L02; 36.7 µM in the test with HeLa; 36.7 µM in the test on HepG2.

Regarding `COc1cc([C@@H]2c3cc4c(cc3[C@H](OC(=O)CN3CCN(c5ccc(C)cc5C)CC3)[C@H]3COC(=O)[C@H]23)OCO4)cc(OC)c1OC`, the IC50 with A549 is 34.4 µM; in the test on MCF7, over 50 µM; with L02 it was 93.9 µM; with HeLa, 23.1 µM; in the test with HepG2, 45.8 µM.

Take `COc1cc([C@@H]2c3cc4c(cc3[C@H](OC(=O)CN3CCN(c5ccccc5F)CC3)[C@H]3COC(=O)[C@H]23)OCO4)cc(OC)c1OC`: the half-inhibitory concentration (IC50) with A549 is 9.8 µM; in the test on MCF7 it was 11.7 µM; in the test on L02 it was over 100 µM; in the test on HeLa, 18 µM; in the test on HepG2, 15.4 µM.

With `COc1ccc(N2CCN(CC(=O)O[C@H]3c4cc5c(cc4[C@@H](c4cc(OC)c(OC)c(OC)c4)[C@H]4C(=O)OC[C@@H]43)OCO5)CC2)cc1`, the 50% inhibitory concentration (IC50) with A549 is 16.4 µM; in the test on MCF7 it was 13.5 µM; with L02 it was 87.9 µM; with HeLa, 31.6 µM; in the test on HepG2, 25.9 µM.

Regarding `COc1cc([C@@H]2c3cc4c(cc3[C@@H](O[C@@H]3O[C@@H]5CO[C@@H](C)O[C@H]5[C@H](O)[C@H]3O)[C@H]3COC(=O)[C@H]23)OCO4)cc(OC)c1O` [ETOPOSIDE], the concentration for half-maximal inhibition (IC50) in the test on A549 came to 6.21 µM; with MCF7, 2.08 µM; in the test on L02, 7.75 µM; with HeLa, 1.58 µM; with HepG2, 5.52 µM.
